Reference: paper PMC3059864 (Clinics, 2011)

What was measured:
[1] = Biodistribution by pretargeting system in Nude mice bearing PC‐3 tumor cells; parameters: species or system Nude mice (Balb/c); conditions: mouse, in vivo, iv, 50 ul of the mixture
[2] = test system: PC‐3 tumor xenografts; assay: Scintigraphic imaging of tumor‐bearing mice; assay type: in vivo, Nude mice (Balb/c); conditions: tumor‐bearing Nude mice
Procedure, shortened: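 PC-3 xenograft-bearing nude mice were pretargeted with the SA:B-MORF:biotinylated BBN analogue mixture (1:1:2) for 7 or 15 h, then given 99mTc-MAG3-cMORF intravenously. Anaesthetised mice, lying horizontally, were imaged on a gamma camera with a low-energy high-resolution collimator. Acquisition used a 20% energy window at 140 keV for 180 s. Tumour region-of-interest uptake was expressed as a percentage.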

Structure (SMILES): CSCC[C@H](NC(=O)[C@H](CC(C)C)NC(=O)[C@H](Cc1c[nH]cn1)NC(=O)CNC(=O)[C@@H](NC(=O)[C@H](C)NC(=O)[C@H](Cc1c[nH]c2ccccc12)NC(=O)[C@H](CCC(N)=O)NC(=O)CCOCCOCCOCCOCCOCCOCCOCCOCCOCCOCCOCCOCCNC(=O)CCCC[C@@H]1SC[C@@H]2NC(=O)N[C@@H]21)C(C)C)C(N)=O [B‐PEG‐BBN, Biotin‐dPEG‐Gln‐Trp‐Ala‐Val‐Gly‐His‐Leu‐Met‐NH2]
- tissue to tissue ratio [1]: 2.45
- ROI (region of interest) in scintigraphic images ([2]; 7 h): 1.47%
- ROI (region of interest) in scintigraphic images ([2]; 15 h): 1.22%
